Sampled rows, rich in hits. Any-hit rate of the full collection: about 4.2%.
SENP1 inh: human SENP1 catalytic domain inhibitors, primary screen, biochemical, FRET, uHTS | Sentrin-specific protease 1 (Homo sapiens), Q9P0U3 | recombinant SENP1 catalytic domain, CyPet-SUMO1-YPet FRET cleavage | inhibition, % at 10 µM | hit rate 0.21% among 360,000 | AID 624204, 2012;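 active means inhibition at least 30% at 10 µM, raw YFP signal under a set limit, fluorescence ratio 0.5 to 1.5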;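 further: 0% = enzyme with DMSO and 100% = no enzyme wells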
Target sequence (Q9P0U3 419-644 limits assumed): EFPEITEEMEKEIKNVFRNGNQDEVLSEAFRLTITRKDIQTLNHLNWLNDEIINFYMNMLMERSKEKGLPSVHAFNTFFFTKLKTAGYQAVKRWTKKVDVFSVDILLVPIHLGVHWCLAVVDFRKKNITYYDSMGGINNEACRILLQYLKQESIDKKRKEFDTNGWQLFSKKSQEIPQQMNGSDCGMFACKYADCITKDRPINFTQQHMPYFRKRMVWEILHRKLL
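system = hSENP1 catalytic domain, recombinant | reagent = SFCypet-SUMO1-SFYpet substrate at 25 nM | doses = one dose per compound, 10 µM, 0.5% DMSO | incubation = enzyme reaction for 50 min at room temperature, dark | measured by = FRET, CFP and YFP emission | controls = no-enzyme low, enzyme-DMSO high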
AHR activator: AHR activators, primary screen, cell-based, luminescence, luciferase reporter, human. Aryl hydrocarbon receptor (Homo sapiens), P35869. AHR-responsive luciferase reporter cells. activation, % at 5 µM. hit rate 2.5% among 320,000; in the data active means activation above about 47%;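 further: 0% = vehicle wells and 100% = reference agonist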
HDAC3 inhib: HDAC3 deacetylase inhibitors, primary screen, biochemical, fluorescence, cell-free homogeneous | hit rate 0.15% among 320,000 | inhibition, % at 8.3 µM | recombinant HDAC3, fluorogenic peptide/trypsin coupled; in the data active means inhibition above about 26%, passing the limit was not always enough
Target sequence (O15379 whole entry, looked up): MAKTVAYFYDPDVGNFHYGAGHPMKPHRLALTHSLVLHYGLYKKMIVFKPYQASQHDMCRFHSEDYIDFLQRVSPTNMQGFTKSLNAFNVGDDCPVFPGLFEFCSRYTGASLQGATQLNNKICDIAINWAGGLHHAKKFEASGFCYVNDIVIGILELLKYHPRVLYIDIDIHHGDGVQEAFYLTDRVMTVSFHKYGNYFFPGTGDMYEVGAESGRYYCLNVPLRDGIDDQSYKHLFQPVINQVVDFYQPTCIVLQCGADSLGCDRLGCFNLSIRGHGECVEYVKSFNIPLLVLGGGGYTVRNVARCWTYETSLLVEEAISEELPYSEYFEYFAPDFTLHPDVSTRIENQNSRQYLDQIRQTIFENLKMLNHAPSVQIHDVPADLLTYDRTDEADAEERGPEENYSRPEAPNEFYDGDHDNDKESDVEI
FXN GAA850 act: FXN promoter activators, primary screen, cell-based, luciferase luminescence, HEK293 lucGAA850; HEK293 lucGAA850 FXN promoter luciferase reporter, 24 h; percent of 10 µM SAHA response; activation, % at 6 µM; hit rate 0.56% among 360,000; AID 540364, 2011;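 active means activation above the average of all compounds screened plus 3 SD, cutoff fixed separately per campaign, cut at about 7.5% in these data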;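 further: 0% = DMSO wells and 100% = 10 µM SAHA wells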
Fh CTSL1 inh: Fasciola hepatica cathepsin L1 inhibitors, primary screen, counter-screen for PFM18AAP inhibitor project, biochemical, QFRET, fluorogenic peptide substrate; recombinant F. hepatica cathepsin L1, Z-Leu-Arg-MCA fluorescence; inhibition, % at 5.96 µM; hit rate 0.49% among 300,000;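 active means inhibition above the mean of all tested compounds plus 3 SD, set per screening campaign, cut at about 17% in these data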;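 further: 0% = plate median of test compound wells and 100% = 1 µM Z-Phe-Ala-diazomethylketone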
PfM18AAP inh: PfM18AAP inhibitors, malaria aminopeptidase, primary screen, biochemical, QFRET, recombinant enzyme; H-Glu-NHMec fluorogenic cleavage; inhibition, % at 7.35 µM; hit rate 1.2% among 290,000; AID 1822, 2009;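 active means inhibition above the campaign mean inhibition over all tested compounds plus 3 SD, cut at about 28% in these data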;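 further: 0% = plate median of test compound wells and 100% = 2 mM ZnCl2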
GAA30 FXN cntr: GAA30 FXN promoter activators, confirmation, counter-screen for GAA850 frataxin promoter activator project, cell-based, luminescence, HEK293, lucGAA30, triplicate; shares compounds with FXN GAA850 act; AID 588350, 2011; hit rate 66% among 1,900; HEK293 lucGAA30 FXN promoter luciferase, 24 h; DMSO = 0%, 5 µM ipriflavone = 100%; activation, % at 6 µM;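 active means mean activation above the mean of solvent-only control wells plus 3 SD, cut at about 22% in these data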;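 further: counterscreen of GAA850 promoter hits where activity marks nonselective or luminescence artifacts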
FXN GAA850 conf: FXN GAA850 promoter activators in reporter cells, confirmation, cell-based, luminescence, HEK293 lucGAA850, triplicate. shares compounds with FXN GAA850 act. HEK293 lucGAA850 FXN promoter luciferase reporter, 24 h; 100% = activation by SAHA. activation, % at 6 µM. hit rate 86% among 1,900;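 active means mean activation above a set limit taken from the primary screen, cut at about 8% in these data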;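 further: 0% = DMSO wells and 100% = 10 µM SAHA wells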
Active calls of the source: *; ! = a repeat was not active.

`Nc1ccccc1-c1ccccc1N` gave SENP1 inh 0, AHR activator 2, HDAC3 inhib 0, FXN GAA850 act 3, Fh CTSL1 inh 2 and PfM18AAP inh 2.
For COc1ccc(CC(C)NCC(O)c2ccc(O)c(NC=O)c2)cc1 (centres undefined) the results were SENP1 inh 1, FXN GAA850 act 8.0*!, GAA30 FXN cntr 16 and FXN GAA850 conf 27*.
`O=[N+]([O-])c1ccccc1N/N=C/c1cccc(O)c1O` gave SENP1 inh 4, AHR activator 4, FXN GAA850 act 12*, Fh CTSL1 inh 4, PfM18AAP inh 30*, GAA30 FXN cntr 40* and FXN GAA850 conf 26*.
Screening COc1ccc(C(CC(=O)c2ccc(C)cc2)C(C#N)C#N)cc1OC (centres undefined) returned SENP1 inh 0, AHR activator 0, HDAC3 inhib -1, FXN GAA850 act 8.0*, Fh CTSL1 inh 5, PfM18AAP inh 8, GAA30 FXN cntr 39* and FXN GAA850 conf 38*.
For CSc1ncnc2c1ncn2CCCN[C@H](C)c1cccc2ccccc12 the results were SENP1 inh -2, FXN GAA850 act 9.6*, GAA30 FXN cntr 19 and FXN GAA850 conf 9.8*.
O=[N+]([O-])c1ccc(Cl)c(S(=O)(=O)NC2=NCCC2)c1 was read as SENP1 inh 1 and FXN GAA850 act 2.
Screening Cc1noc(C)c1NC(=O)N(C)C[C@H]1OCc2cn(nn2)CCCC(=O)N([C@@H](C)CO)C[C@@H]1C returned SENP1 inh 1 and FXN GAA850 act 0.
Screening O=C(Nc1ccc2c(c1)OCO2)N1CCOCC1 returned SENP1 inh 1, AHR activator 44, HDAC3 inhib 5, FXN GAA850 act 1, Fh CTSL1 inh 6 and PfM18AAP inh 15.
Screening COc1cc(OC)cc(-c2noc(-c3csc([C@@H]4C[C@H](O)[C@@H](CO)O4)n3)n2)c1 returned SENP1 inh 2 and FXN GAA850 act 4.
CC(C)c1nc(C(N)=O)c2[nH]c(=O)n(-c3ccc(F)cc3)c2n1 was read as SENP1 inh -13, AHR activator 11, HDAC3 inhib -9, FXN GAA850 act 1, Fh CTSL1 inh -4 and PfM18AAP inh 2.
Screening Cc1ccc(N=c2ssnc2Cl)cc1 returned SENP1 inh 1, AHR activator 18, HDAC3 inhib 2, FXN GAA850 act 3, Fh CTSL1 inh 4 and PfM18AAP inh 9.
For NC(=O)[C@@H]1CCCN1C(=O)c1ccc2oc(CCc3ccccc3)nc2c1 the results were SENP1 inh 1, HDAC3 inhib 1, FXN GAA850 act 7.8*, PfM18AAP inh -5, GAA30 FXN cntr 74* and FXN GAA850 conf 31*.
Screening CN=C1S/C(=C\c2ccc(O)c(OC)c2)C(=O)N1C returned SENP1 inh -8, AHR activator -1, HDAC3 inhib 7, FXN GAA850 act 9.9*, Fh CTSL1 inh -2, GAA30 FXN cntr 113* and FXN GAA850 conf 35*.
`Cc1cc2nc(-c3ccc(NC(=O)C(C)C)cc3)oc2cc1C` gave SENP1 inh 0, AHR activator -18, HDAC3 inhib -11, FXN GAA850 act 8.5*, Fh CTSL1 inh 1, PfM18AAP inh -14, GAA30 FXN cntr 102* and FXN GAA850 conf 37*.
For CC(CCc1ccccc1)NC(=O)c1cc2sccc2n1C (centres undefined) the results were SENP1 inh -4, AHR activator 1, HDAC3 inhib -5, FXN GAA850 act -2, Fh CTSL1 inh 9 and PfM18AAP inh 3.
`CCN(C(=O)c1cn(C)c(=O)c2ccccc12)c1ccccc1F` gave SENP1 inh 1, AHR activator 0, HDAC3 inhib 6, FXN GAA850 act 1, Fh CTSL1 inh 2 and PfM18AAP inh 4.
`CC[C@@]12C(=O)N(c3cccc(F)c3)C(=O)N1[C@H](c1ccc(Br)cc1)[C@@H]1C(=O)N(C(C)(C)C)C(=O)[C@@H]12` gave SENP1 inh 2, AHR activator 2, HDAC3 inhib 4, FXN GAA850 act 15*, Fh CTSL1 inh 0, GAA30 FXN cntr 26* and FXN GAA850 conf 13*.
Screening COCc1nc2oc3ccc(C)cc3c(=O)c2cc1C(=O)OC returned SENP1 inh 0, AHR activator 0, HDAC3 inhib -13, FXN GAA850 act 7.9*, Fh CTSL1 inh -1, PfM18AAP inh 0, GAA30 FXN cntr 119* and FXN GAA850 conf 47*.
`O=S(=O)(c1c(F)cccc1F)C1CCN(S(=O)(=O)c2ccc3c(c2)OCCO3)CC1` gave SENP1 inh 0, AHR activator 2, HDAC3 inhib -3 and FXN GAA850 act 0.
Screening O=[N+]([O-])c1ccccc1Nc1nc(-c2cccnc2)cs1 returned SENP1 inh 3, AHR activator 52*, HDAC3 inhib -5, FXN GAA850 act 9.1*, Fh CTSL1 inh -6, PfM18AAP inh 6, GAA30 FXN cntr 87* and FXN GAA850 conf 26*.
N#Cc1sc2nc(N3CCCCC3)c3c(c2c1N)CCCC3 was read as SENP1 inh 2, AHR activator 1, HDAC3 inhib -4, FXN GAA850 act 7.6*, Fh CTSL1 inh 6, PfM18AAP inh 4, GAA30 FXN cntr 18 and FXN GAA850 conf 17*.
Screening CC(=O)Nc1ccc(/C=N/Nc2nc3ccccc3s2)cc1 returned SENP1 inh -5, FXN GAA850 act 8.7*, PfM18AAP inh 22, GAA30 FXN cntr 123* and FXN GAA850 conf 36*.
For Nc1ccc2nc(CCc3ccccc3)[nH]c2c1 the results were SENP1 inh -3, AHR activator 16, HDAC3 inhib inconclusive, FXN GAA850 act 3, Fh CTSL1 inh -1 and PfM18AAP inh 4.
`CC1=C(C(=O)N(C)C)CC(CC(=O)NCc2cccs2)C(=O)N1CCC1=CCCCC1` (centres undefined) gave SENP1 inh 1 and FXN GAA850 act 1.

Source: PubChem BioAssay
